The IC50 is the midpoint of a concentration-inhibition curve. A word on the MIC: it is the lowest concentration that inhibits growth of the organism. Broadly, the GI50 is the concentration that inhibits growth by half.

For assay [1], the system named is BT-549. As to the kind of experiment: Growth inhibition of human BT549 cells at 10 uM after 48 hrs by sulforhodamine B assay. The format is functional, cell-based.
The test system of assay [2] is MCF7. Kind of assay: Growth inhibition of human MCF7 cells at 10 uM after 48 hrs by sulforhodamine B assay. The format is functional, cell-based. A general note: In SRB staining, fixed cells bind dye roughly in proportion to their protein.
For assay [3], the system named is DU-145. Kind of assay: Growth inhibition of human DU145 cells at 10 uM after 48 hrs by sulforhodamine B assay. The assay is classed as functional, cell-based.
Assay [4] concerns PC-3. Kind of assay: Growth inhibition of human PC3 cells at 10 uM after 48 hrs by sulforhodamine B assay. The format is functional, cell-based.
For assay [5], the system named is CAKI-1. As to the kind of experiment: Growth inhibition of human CAKI-1 cells at 10 uM after 48 hrs by sulforhodamine B assay. The assay is classed as functional, cell-based.
Assay [6] deals with A498. Kind of assay: Growth inhibition of human A498 cells at 10 uM after 48 hrs by sulforhodamine B assay. The assay is classed as functional, cell-based.
Assay [7] concerns OVCAR-3. As to the kind of experiment: Growth inhibition of human OVCAR3 cells at 10 uM after 48 hrs by sulforhodamine B assay. The format is functional, cell-based.
Another assay deals with NCI/ADR-RES. Kind of assay: Growth inhibition of human NCI-ADR-RES cells at 10 uM after 48 hrs by sulforhodamine B assay. The assay is classed as functional, cell-based.
Assay [8] has as its system SK-MEL-5. Kind of assay: Growth inhibition of human SK-MEL-5 cells at 10 uM after 48 hrs by sulforhodamine B assay. The format is functional, cell-based.
Assay [9] relates to MDA-MB-435. Kind of assay: Growth inhibition of human MDA-MB-435 cells at 10 uM after 48 hrs by sulforhodamine B assay. The format is functional, cell-based.
The test system of assay [10] is SNB-75. Kind of assay: Growth inhibition of human SNB75 cells at 10 uM after 48 hrs by sulforhodamine B assay. The format is functional, cell-based.
Assay [11] deals with HT-29. As to the kind of experiment: Growth inhibition of human HT-29 cells at 10 uM after 48 hrs by sulforhodamine B assay. The assay is classed as functional, cell-based.
The test system of assay [12] is SF-539. As to the kind of experiment: Growth inhibition of human SF539 cells at 10 uM after 48 hrs by sulforhodamine B assay. The format is functional, cell-based.
The subject of assay [13] is HCT-15. Kind of assay: Growth inhibition of human HCT15 cells at 10 uM after 48 hrs by sulforhodamine B assay. The format is functional, cell-based.
In assay [14] the test system is NCI-H460. As to the kind of experiment: Growth inhibition of human NCI-H460 cells at 10 uM after 48 hrs by sulforhodamine B assay. The assay is classed as functional, cell-based.
Assay [15] relates to A549. As to the kind of experiment: Growth inhibition of human A549 cells at 10 uM after 48 hrs by sulforhodamine B assay. The assay is classed as functional, cell-based.
Assay [16] concerns SR. As to the kind of experiment: Growth inhibition of human SR cells at 10 uM after 48 hrs by sulforhodamine B assay. The format is functional, cell-based.
The subject of assay [17] is RPMI-8226. As to the kind of experiment: Growth inhibition of human RPMI8226 cells at 10 uM after 48 hrs by sulforhodamine B assay. The assay is classed as functional, cell-based.
In assay [18] the test system is NCI-H460. As to the kind of experiment: Cytotoxicity against human NCI-H460 cells assessed as inhibition of cell viability by MTT assay. The assay is classed as functional, cell-based. The procedure, abridged:
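NCI-H460 cells in RPMI 1640 with 10% FBS and 2 mM glutamine at 37 °C, 5% CO₂. Seeded at 10,000 cells/well for 12 h, then dosed in 1% FBS medium (DMSO below 0.1% final). MTT (10 µL of 5 mg/mL) for 4 h, formazan dissolved in DMSO for 45 min, absorbance at 562 nm. Triplicate wells, at least three runs (N = 9).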
On the technique in general: Tetrazolium assays rely on reduction of a dye to a coloured formazan, in cell work by metabolically active cells.

Assay [19] can be described thus: Antibacterial activity against Bacillus subtilis JH642 containing trpC2 pheA1 assessed as growth inhibition after 16 hrs by broth dilution method. The format is functional, Bacillus subtilis subsp. subtilis str. JH642. In outline:
(§1)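 Strains grown overnight in LB, diluted 10-fold, shaken at 37 °C for 45 min–1 h (~10⁸ CFU/mL), then diluted ~1000-fold to ~10⁵ CFU/mL. Broth dilution in LB: 20 mM DMSO stocks, 1:2 serial dilutions giving seven concentrations, inoculum added 1:1. OD600 read with shaking.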
In general terms: Broth dilution looks for growth in wells or tubes with falling amounts of substance.

Assay [20] deals with Escherichia coli. Kind of assay: Antibacterial activity against Escherichia coli K-12 BAS901 harboring genetically modified imp-4213, zab4292::Tn5 assessed as growth inhibition after 16 hrs by broth dilution method. The format is functional. Particulars: K-12 BAS901, 16 h. In outline: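 Kanamycin-resistant strain grown overnight in LB with kanamycin 50 µg/mL, diluted 10-fold, then shaken at 37 °C for 45 min–1 h (~10⁸ CFU/mL). Diluted ~1000-fold to 10⁵ CFU/mL in LB. DMSO stocks (20 mM) prepared as 4X working solutions in LB. Seven 1:2 serial dilutions mixed with equal-volume inoculum. OD600 read with shaking.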

The subject of assay [21] is Escherichia coli. As to the kind of experiment: Antibacterial activity against Escherichia coli K-12 MG1655 assessed as growth inhibition after 16 hrs by broth dilution method. The format is functional. As to conditions: K-12 substr. MG1655, 16 h. In outline:
as §1

For assay [22], the system named is BT-549. Kind of assay: Growth inhibition of human BT549 cells after 48 hrs by sulforhodamine B assay. The assay is classed as functional. As to conditions: BT-549, 48 h. The procedure, abridged:
(§2)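 Cells in RPMI 1640 with 5% FBS, plated at 5,000–40,000/well and grown 24 h. Time-zero plates fixed with TCA. Five drug concentrations, 48 h at 37 °C, 5% CO₂. Fixation with TCA (10% final for adherent lines; 16% final for suspension lines), staining with 0.4% SRB, reading at 515 nm. GI50 is the concentration giving a 50% reduction in net protein increase relative to time zero.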

Assay [23] relates to MCF7. As to the kind of experiment: Growth inhibition of human MCF7 cells after 48 hrs by sulforhodamine B assay. The format is functional. Particulars: MCF7, 48 h. In outline:
as §2

Assay [24] deals with DU-145. As to the kind of experiment: Growth inhibition of human DU145 cells after 48 hrs by sulforhodamine B assay. The assay is classed as functional. As to conditions: DU-145, 48 h. The procedure, abridged: as §2
Assay [25] relates to PC-3. As to the kind of experiment: Growth inhibition of human PC3 cells after 48 hrs by sulforhodamine B assay. The format is functional. As to conditions: PC-3, 48 h. In outline:
as §2

The subject of assay [26] is CAKI-1. As to the kind of experiment: Growth inhibition of human CAKI-1 cells after 48 hrs by sulforhodamine B assay. The assay is classed as functional. As to conditions: CAKI-1, 48 h. In outline:
as §2

Assay [27] relates to A498. Kind of assay: Growth inhibition of human A498 cells after 48 hrs by sulforhodamine B assay. The format is functional. As to conditions: A498, 48 h. In outline: as §2
A short description of assay [28]: Growth inhibition of human NCI-ADR-RES cells after 48 hrs by sulforhodamine B assay. The format is functional. In outline:
as §2

Assay [29] deals with OVCAR-3. As to the kind of experiment: Growth inhibition of human OVCAR3 cells after 48 hrs by sulforhodamine B assay. As to conditions: OVCAR-3, 48 h. The assay is classed as functional. The procedure, abridged:
as §2

For assay [30], the system named is SK-MEL-5. As to the kind of experiment: Growth inhibition of human SK-MEL-5 cells after 48 hrs by sulforhodamine B assay. The format is functional. Particulars: SK-MEL-5, 48 h. In outline: as §2
The test system of assay [31] is MDA-MB-435. As to the kind of experiment: Growth inhibition of human MDA-MB-435 cells after 48 hrs by sulforhodamine B assay. The format is functional. Particulars: MDA-MB-435, 48 h. In outline:
as §2

The subject of assay [32] is SF-539. Kind of assay: Growth inhibition of human SF539 cells after 48 hrs by sulforhodamine B assay. As to conditions: SF-539, 48 h. The format is functional. The procedure, abridged: as §2
Assay [33] deals with SNB-75. As to the kind of experiment: Growth inhibition of human SNB75 cells after 48 hrs by sulforhodamine B assay. The format is functional. Particulars: SNB-75, 48 h. In outline: as §2
The test system of assay [34] is HCT-15. As to the kind of experiment: Growth inhibition of human HCT15 cells after 48 hrs by sulforhodamine B assay. The format is functional. As to conditions: HCT-15, 48 h. In outline: as §2
Assay [35] relates to HT-29. Kind of assay: Growth inhibition of human HT-29 cells after 48 hrs by sulforhodamine B assay. The assay is classed as functional. Particulars: HT-29, 48 h. In outline: as §2
The subject of assay [36] is NCI-H460. As to the kind of experiment: Growth inhibition of human NCI-H460 cells after 48 hrs by sulforhodamine B assay. The format is functional. Particulars: NCI-H460, 48 h. In outline:
as §2

For assay [37], the system named is A549. As to the kind of experiment: Growth inhibition of human A549 cells after 48 hrs by sulforhodamine B assay. The format is functional. Particulars: A549, 48 h. In outline:
as §2

Assay [38] has as its system SR. As to the kind of experiment: Growth inhibition of human SR cells after 48 hrs by sulforhodamine B assay. The assay is classed as functional. The procedure, abridged: as §2
Assay [39] relates to RPMI-8226. Kind of assay: Growth inhibition of human RPMI8226 cells after 48 hrs by sulforhodamine B assay. Particulars: RPMI-8226, 48 h. The format is functional. In outline:
as §2

Values after ≈ are worked out from the molar mass of the structure shown. Active and inactive are the calls of the source. The rule behind the calls is not given here.

As for `CCCCCCCCCCCCO[C@@H]1O[C@@H](C)[C@H](O[C@@H]2O[C@@H](C)[C@H](OC(C)=O)[C@@H](O[C@@H]3O[C@@H](C)[C@H](O)[C@@H](O[C@@H]4O[C@@H](C)[C@H](OC(C)=O)[C@@H](O)[C@H]4O)[C@H]3OC(C)=O)[C@H]2O)[C@@H](O)[C@H]1O`, the “growth inhibition (GI)” value in the assay with BT-549 [1], in the assay on MCF7 [2], with DU-145 [3], with PC-3 [4], in the assay with CAKI-1 [5] and in the assay with A498 [6] was “inactive” throughout. Moreover, the “growth inhibition (GI)” value with OVCAR-3 [7], with NCI/ADR-RES, in the assay on SK-MEL-5 [8], in the assay with MDA-MB-435 [9], in the assay with SNB-75 [10] and in the assay on HT-29 [11] was “inactive” throughout. Moreover, the “growth inhibition (GI)” value in the assay with SF-539 [12], with HCT-15 [13], in the assay with NCI-H460 [14], in the assay with A549 [15], in the assay on SR [16] and with RPMI-8226 [17] was “inactive” in each case. The IC50 in the assay with NCI-H460 [18] amounted to 16.5 µM. The MIC in assay [19] was 8 µM (≈ 7.18 µg/mL); in the assay on Escherichia coli [20], 16 µM (≈ 14.4 µg/mL); in the assay with Escherichia coli [21], greater than 64 µM.
For `CCCCCCCCCCCCO[C@@H]1O[C@@H](C)[C@H](O[C@@H]2O[C@@H](C)[C@H](OC(C)=O)[C@@H](O[C@@H]3O[C@@H](C)[C@H](OC(C)=O)[C@@H](O[C@@H]4O[C@@H](C)[C@H](OC(C)=O)[C@@H](OC(C)=O)[C@H]4OC(C)=O)[C@H]3OC(C)=O)[C@H]2O)[C@@H](O)[C@H]1O`, the GI50 in the assay with BT-549 [22] is 1050 nM; in the assay on MCF7 [23], 890 nM; with DU-145 [24], 800 nM; in the assay with PC-3 [25] it was 710 nM; in the assay on CAKI-1 [26], 860 nM; in the assay on A498 [27] it was 670 nM. Moreover, the GI50 in assay [28] is 920 nM; with OVCAR-3 [29], 840 nM; in the assay on SK-MEL-5 [30] it was 760 nM; in the assay with MDA-MB-435 [31], 880 nM; with SF-539 [32], 800 nM; in the assay with SNB-75 [33], 540 nM. Also, the GI50 in the assay with HCT-15 [34] was found to be 820 nM; in the assay with HT-29 [35] it was 910 nM; in the assay on NCI-H460 [36], 930 nM; in the assay on A549 [37] it was 800 nM; with SR [38], 920 nM; in the assay with RPMI-8226 [39], 1040 nM. Further, in the assay on NCI-H460 [18], the IC50 worked out at 16.4 µM. Further, the MIC (in [19]; in the assay on Escherichia coli [20]; in the assay with Escherichia coli [21]) was greater than 64 µM each time.

The values are drawn from ChEMBL document CHEMBL2203229, “Structure Activity Relationship Study of the Cleistriosides and Cleistetrosides for Antibacterial/Anticancer Activity” (ACS Med Chem Lett, 2012).
